Measurements published in ChEMBL document CHEMBL5042548, “Multiparameter Optimization of Oxidative Phosphorylation Inhibitors for the Treatment of Pancreatic Cancer” (J Med Chem, 2022).
pIC50: −log10 of the molar value. The source made the active and inactive calls. The calls are words filed in the database; no cut-off is given here.

Tests used:
MIA PaCa-2 [1] = assay: Cytotoxicity against human MIA PaCa-2 cells assessed as inhibition of cell growth incubated for overnight in glucose-containing medium followed by compound addition and measured after 7 days by MTT assay; type: functional, cell-based; conditions: MIA PaCa-2, 168 h
In short: (§1)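 7-day MTT in glucose medium (RPMI 1640 + 10% FBS). Seeding is 200 cells/well for MIA PaCa-2 and 300 cells/well for BxPC-3, overnight at 37 °C, 5% CO2, before compound. MTT 3 mg/mL is added for 4 h, then DMSO, and absorbance is read at 570 nm. IC50 is by nonlinear regression; ≥3 independent experiments.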

BXPC-3 = assay: Cytotoxicity against human BXPC-3 cells assessed as inhibition of cell growth incubated for overnight in glucose-containing medium followed by compound addition and measured after 7 days by MTT assay; type: functional, cell-based; conditions: BXPC-3, 168 h; in short: as §1
MIA PaCa-2 [2] = assay: Cytotoxicity against human MIA PaCa-2 cells assessed as inhibition of cell growth incubated for overnight in glucose-containing medium followed by compound addition and measured after 3 days by MTT assay; type: functional, cell-based; conditions: MIA PaCa-2, 72 h
In short: (§2)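 MIA PaCa-2 3-day MTT in glucose medium (RPMI 1640 + 10% FBS) or galactose medium (glucose-free RPMI + 10 mM galactose + 10% FBS). Galactose wells are seeded at 8000 cells/well. MTT read-out is at 570 nm after DMSO solubilization. IC50 is by nonlinear regression; ≥3 independent experiments.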

MIA PaCa-2 [3] = assay: Cytotoxicity against human MIA PaCa-2 cells assessed as inhibition of cell growth incubated for overnight in galactose-containing medium followed by compound addition and measured after 3 days by MTT assay; type: functional, cell-based; conditions: MIA PaCa-2, 72 h; in short: as §2
[4] = Metabolic stability in mouse liver microsomes assessed as half life at 10 uM measured up to 60 mins in presence of NADPH by LC-MS/MS analysis; type: ADME, Microsome; conditions: for t1/2: microsomes, 1 h, 10 µM; for half-life at 10 µM: liver microsomes
[5] = Metabolic stability in human liver microsomes assessed as half life at 10 uM measured up to 60 mins in presence of NADPH by LC-MS/MS analysis; type: ADME, Microsome; conditions: for t1/2: microsomes, 1 h, 10 µM; for half-life at 10 µM: liver microsomes
[6] = Inhibition of oxidative phosphorylation in human MIA PaCa-2 cells assessed as reduction in ATP production incubated for 24 hrs in glucose-containing medium by celltiter-glo luminescence cell viability assay; type: functional, cell-based; conditions: MIA PaCa-2, 24 h
In short: (§3)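 MIA PaCa-2 cells are seeded at 10000 cells/well in glucose RPMI + 10% FBS or in glucose-free RPMI + 10 mM galactose + 10% FBS. Total ATP is measured by CellTiter-Glo luminescence 24 h after compound. IC50 is by nonlinear regression; ≥3 independent experiments.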

[7] = Inhibition of oxidative phosphorylation in human MIA PaCa-2 cells assessed as reduction in ATP production incubated for 24 hrs in galactose-containing medium by celltiter-glo luminescence cell viability assay; type: functional, cell-based; conditions: MIA PaCa-2, 24 h; in short: as §3
[8] = Toxicity in C57BL/6 mouse allografted with mouse Panc02 cells assessed as body weight loss at 7.5 mg/kg, ip administered once a day for 28 days and measured twice per week; type: organism-based; conditions: in vivo, 672 h, time 28 day
In short: (§4)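 Female C57BL/6 mice, 6-10 weeks old, get 5×10^6 Pan02 cells s.c. in the right flank and are randomized at ~100 mm3 (n = 5/group). Dosing is daily for 28 days. Vehicle is 10% DMSO/50% PG/40% saline, except 15 mg/kg uses 10% DMSO/60% PG/30% saline. Caliper volume (length×width²)/2 and body weight are recorded twice weekly.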

[9] = Toxicity in C57BL/6 mouse allografted with mouse Panc02 cells assessed as drug tolerability at 7.5 mg/kg, ip administered once a day for 28 days; type: organism-based; conditions: in vivo, 672 h, time 28 day
Panc02 = assay: Antitumor activity against mouse Panc02 cells allografted in C57BL/6 mouse syngeneic model assessed as tumor growth inhibition at 2.5 mg/kg, ip administered once daily for 28 days and measured twice per week; type: functional, organism-based; conditions: time 28.0 day; in short: as §4
[10] = Toxicity in C57BL/6 mouse allografted with mouse Panc02 cells assessed as body weight loss at 2.5 mg/kg, ip administered once a day for 28 days and measured twice per week; type: organism-based; conditions: in vivo, 672 h, time 28 day; in short: as §4
[11] = Toxicity in C57BL/6 mouse allografted with mouse Panc02 cells assessed as drug tolerability at 2.5 mg/kg, ip administered once a day for 28 days; type: organism-based; conditions: in vivo, 672 h, time 28 day

Row | Structure (SMILES) | pIC50 (MIA PaCa-2 [1]) | pIC50 (BXPC-3) | pIC50 (MIA PaCa-2 [2]) | pIC50 (MIA PaCa-2 [3]) | also measured
1 | O=C([C@@H]1CCCN(S(=O)(=O)c2ccc(S(=O)(=O)C3COC3)cc2)C1)N1CCC(F)(F)CC1 | 6.96 | 6.44 | – | – | –
2 | CCN(CC)S(=O)(=O)c1ccc(S(=O)(=O)N2CCC[C@@H](C(=O)N3CCC(O)CC3)C2)cc1 | 6.06 | 5.33 | < 5.00 | 6.64 | –
3 | CCN(CC)S(=O)(=O)c1ccc(S(=O)(=O)N2CCC[C@@H](C(=O)N[C@@H]3CCOC3)C2)cc1 | 6.12 | 5.64 | < 5.00 | 7.00 | –
4 | CCOC(=O)[C@@H]1CCCN(S(=O)(=O)c2ccc(S(=O)(=O)N(CC)CC)cc2)C1 | – | – | – | – | GI50 (MIA PaCa-2 [1]; time 7 day): 600 nM
5 | CCC(CC)S(=O)(=O)c1ccc(S(=O)(=O)N2CCC[C@@H](C(=O)N3CCC(F)(F)CC3)C2)cc1 | 7.89 | 7.40 | – | – | t1/2 [4]: 8.7 min; t1/2 [5]: 17.1 min
6 | CCN(CC)S(=O)(=O)c1ccc(S(=O)(=O)N2CCC[C@@H](C(=O)N[C@H]3CC[C@@H](OC)CC3)C2)cc1 | 6.02 | 5.67 | < 5.00 | 6.23 | –
7 | CCN(CC)S(=O)(=O)c1ccc(S(=O)(=O)N2CCC[C@@H](C(=O)NC3CCOCC3)C2)cc1 | 5.42 | 5.07 | < 5.00 | 5.87 | –
8 | CCN(CC)S(=O)(=O)c1ccc(S(=O)(=O)N2CCC[C@@H](C(=O)N3CCC(C(F)(F)F)CC3)C2)cc1 | 6.49 | 6.43 | < 5.00 | 6.96 | –
9 | FC(F)(F)c1ccc(/C=C/c2nc(COc3ccc(CCCCn4ccnn4)cc3)co2)cc1 [MUBRITINIB] | 7.29 | – | – | – | –
10 | CN(C)S(=O)(=O)c1ccc(S(=O)(=O)N2CCC[C@@H](C(=O)N3CCC(F)(F)CC3)C2)cc1 | – | 6.25 | < 5.52 | 7.14 | half-life at 10 µM [4]: 32 min; half-life at 10 µM [5]: > 60 min; pIC50 [6]: < 5.52; pIC50 [7]: 7.10; Activity [8]: Non-Toxic; Activity [9]: Non-Toxic
11 | CCN(CC)S(=O)(=O)c1ccc(S(=O)(=O)N2CCC[C@@H](C(=O)N3CCS(=O)(=O)CC3)C2)cc1 | 6.05 | 5.35 | < 5.00 | 6.66 | –
12 | CCN(CC)S(=O)(=O)c1ccc(S(=O)(=O)N2CCC[C@@H](C(=O)N[C@H]3CCOC3)C2)cc1 | 5.78 | 5.28 | < 5.00 | 6.54 | –
13 | CCN(CC)S(=O)(=O)c1ccc(S(=O)(=O)N2CCC[C@@H](C(=O)N3CC[C@@H](OC)C3)C2)cc1 | 5.41 | 4.94 | < 5.00 | 5.97 | –
14 | O=C([C@@H]1CCCN(S(=O)(=O)c2ccc(S(=O)(=O)C3CC3)cc2)C1)N1CCC(F)(F)CC1 | 7.59 | 6.89 | – | – | –
15 | CP(C)(=O)c1ccc(S(=O)(=O)N2CCC[C@@H](C(=O)N3CCC(F)(F)CC3)C2)cc1 | < 4.52 | < 4.52 | – | – | –
16 | CCN(CC)S(=O)(=O)c1ccc(S(=O)(=O)N2CCC[C@@H](C(=O)N3CC[C@H](OC)C3)C2)cc1 | 5.61 | 5.17 | < 5.00 | 6.34 | –
17 | CCN(CC)S(=O)(=O)c1ccc(S(=O)(=O)N2CCC[C@@H](C(=O)N3CCC(C(F)F)CC3)C2)cc1 | 6.38 | 6.35 | < 5.00 | 6.85 | –
18 | O=C([C@@H]1CCCN(S(=O)(=O)c2ccc(S(=O)(=O)N3CC[C@H](O)C3)cc2)C1)N1CCC(F)(F)CC1 | 6.23 | 6.24 | – | – | –
19 | CCN(CC)S(=O)(=O)c1ccc(S(=O)(=O)N2CCC[C@@H](C(=O)N3CCOCC3)C2)cc1 | 6.46 | 6.10 | < 5.00 | 6.80 | –
20 | CCN(CC)S(=O)(=O)c1ccc(S(=O)(=O)N2CCC[C@@H](C(=O)N3CCC(COC)CC3)C2)cc1 | 6.60 | 5.87 | < 5.00 | 7.30 | –
21 | CCP(=O)(CC)c1ccc(S(=O)(=O)N2CCC[C@@H](C(=O)N3CCC(F)(F)CC3)C2)cc1 | 4.67 | < 4.52 | – | – | –
22 | CCN(CC)C(=O)c1ccc(S(=O)(=O)N2CCC[C@@H](C(=O)N3CCC(F)(F)CC3)C2)cc1 | 7.15 | 6.62 | – | – | –
23 | CCN(CC)S(=O)(=O)c1ccc(S(=O)(=O)N2CCC[C@@H](C(=O)N3CCC(F)(F)CC3)C2)cc1 | 7.80 | 6.92 | < 5.00 | 7.72 | t1/2 [4]: 2.6 min; half-life at 10 µM [5]: 2.74 min; pIC50 [6]: < 5.52; pIC50 [7]: 7.67
24 | CC(C)CS(=O)(=O)c1ccc(S(=O)(=O)N2CCC[C@@H](C(=O)N3CCC(F)(F)CC3)C2)cc1 | 7.10 | 6.51 | – | – | –
25 | CCN(CC)S(=O)(=O)c1ccc(S(=O)(=O)N2CCC[C@@H](C(=O)N3CCC(OC)CC3)C2)cc1 | 6.85 | 5.85 | < 5.00 | 7.30 | –
26 | CCN(CC)S(=O)(=O)c1ccc(S(=O)(=O)N2CCC[C@@H](C(=O)N[C@H]3CC[C@H](OC)CC3)C2)cc1 | 5.87 | 5.70 | < 5.00 | 5.64 | –
27 | O=C([C@@H]1CCCN(S(=O)(=O)c2ccc(S(=O)(=O)C3CCC3)cc2)C1)N1CCC(F)(F)CC1 | 8.05 | 7.11 | < 5.52 | 7.90 | half-life at 10 µM [4]: 44 min; half-life at 10 µM [5]: > 60 min; pIC50 [6]: < 5.52; pIC50 [7]: 7.80; Activity (Panc02): Active; Activity [10]: Non-Toxic; Activity [11]: Non-Toxic
28 | CC(C)NS(=O)(=O)c1ccc(S(=O)(=O)N2CCC[C@@H](C(=O)N3CCC(F)(F)CC3)C2)cc1 | 6.46 | 6.33 | – | – | t1/2 [4]: 23.1 min; t1/2 [5]: 19.7 min
